According to ChEMBL document CHEMBL1687814, “Testing nucleoside analogues as inhibitors of Bacillus anthracis spore germination in vitro and in macrophage cell culture” (Antimicrob Agents Chemother, 2010):
Calls of active or inactive are those of the source. The calls are words filed in the database; no cut-off is given here.

Columns and labels:
[1] = test system: Bacillus anthracis; test: Antibacterial activity against Bacillus anthracis Sterne 34F2 infected in mouse J774A.1 cells assessed as protection against bacteria-induced cytotoxicity using propidium iodide staining after 3 hrs measured every hours for up to 7 hrs; type: functional, organism-based
[2] = test system: Bacillus anthracis; test: Inhibition of inosine/L-alanine-induced Bacillus anthracis Sterne 34F2 spore germination pretreated for 15 mins before inosine/L-alanine challenge; type: functional, organism-based
[3] = test system: J774.A1; test: Cytotoxicity against mouse J774A1 cells; type: cell-based
Procedure, shortened: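 Uninfected J774A.1 macrophages, seeded at 8 × 10^5 cells/ml in serum-free DMEM, were given analogues at various final concentrations. Necrosis was assessed by 20 μM propidium iodide fluorescence at 617 nm, in parallel with the infected wells.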

[4] = test system: Bacillus anthracis; test: Activation of Bacillus anthracis Sterne 34F2 spore germination after 1 hr; type: functional, organism-based
[5] = Increase of Bacillus anthracis Sterne 34F2-induced cytotoxicity in mouse J774A.1 cells using propidium iodide staining measured after 5 hrs infection; type: cell-based; details: bacillus anthracis str. sterne
[6] = test system: Bacillus anthracis; test: Ratio of IC50 for inosine/L-alanine-induced Bacillus anthracis Sterne 34F2 spore germination to IC50 for Bacillus anthracis Sterne 34F2 infected in mouse J774A.1 cells assessed as protection against bacteria-induced cytotoxicity; type: functional
[7] = Bacillus anthracis, Sterne 34F2, read-out: IC50
[8] = Bacillus anthracis, Sterne 34F2, J774.A1, read-out: IC50

| SMILES | IC50 [1] | IC50 [2] | Activity [3] | IC50 [2, 7] [µM] | Activity [4] | Activity [5] | IC50 [1, 8] [µM] | Ratio IC50 [6] |
| --- | --- | --- | --- | --- | --- | --- | --- | --- |
| CN(C)c1ncnc2c1ncn2[C@@H]1O[C@H](CO)[C@@H](O)[C@H]1O | Not Active | Not Active | Non-toxic |  |  |  |  |  |
| Nc1ncc2ncn([C@@H]3O[C@H](CO)[C@@H](O)[C@H]3O)c2n1 | Not Active |  | Non-toxic | 380 |  |  |  |  |
| Nc1cc(S)nc(N)n1 | Not Active | Not Active | Non-toxic |  | inactive |  |  |  |
| CCN(CC)c1ncnc2c1ncn2[C@@H]1O[C@H](CO)[C@@H](O)[C@H]1O | Not Active |  | Non-toxic | 310 |  |  |  |  |
| CCCN(CCC)c1ncnc2c1ncn2[C@@H]1O[C@H](CO)[C@@H](O)[C@H]1O | Not Active |  | Non-toxic | 760 |  |  |  |  |
| CN(Cc1ccccc1)c1ncnc2c1ncn2[C@@H]1O[C@H](CO)[C@@H](O)[C@H]1O | Not Active |  | Non-toxic | 120 |  | Toxic |  |  |
| OC[C@H]1O[C@@H](n2cnc3c(N4CCCCC4)ncnc32)[C@H](O)[C@@H]1O | Not Active |  | Non-toxic | 1090 |  |  |  |  |
| CCOC(=O)C1CCCN(c2ncnc3c2ncn3[C@@H]2O[C@H](CO)[C@@H](O)[C@H]2O)C1 (stereo partly drawn) | Not Active |  | Non-toxic | 700 |  |  |  |  |
| CC(=O)N1CCN(c2ncnc3c2ncn3[C@@H]2O[C@H](CO)[C@@H](O)[C@H]2O)CC1 | Not Active |  | Non-toxic | 50 |  |  |  |  |
| O=C(Nc1ncnc2c1ncn2[C@@H]1O[C@H](CO)[C@@H](O)[C@H]1O)c1ccccc1 | Not Active |  | Non-toxic | 1140 |  | Toxic |  |  |
| C[n+]1cn([C@@H]2O[C@H](CO)[C@@H](O)[C@H]2O)c2nc[nH]c(=O)c21 | Not Active | Not Active | Non-toxic |  |  |  |  |  |
| N#Cc1ncnc2nc[nH]c12 | Not Active | Not Active | Non-toxic |  |  |  |  |  |
| Nc1nc(Cl)c2ncn([C@@H]3O[C@H](CO)[C@@H](O)[C@H]3O)c2n1 |  |  | Non-toxic | 890 |  |  | 190 |  |
| Nc1nc(N)c2ncn([C@@H]3O[C@H](CO)[C@@H](O)[C@H]3O)c2n1 | Not Active |  | Non-toxic | 700 |  |  |  |  |
| CNc1ncnc2c1ncn2[C@@H]1O[C@H](CO)[C@@H](O)[C@H]1O | Not Active |  | Non-toxic | 190 |  |  |  |  |
| CSc1ncnc2c1ncn2[C@@H]1O[C@H](CO)[C@@H](O)[C@H]1O | Not Active |  | Non-toxic | 320 |  |  |  |  |
| OC[C@H]1O[C@@H](n2cnc3c(Cl)ncnc32)[C@H](O)[C@@H]1O | Not Active | Not Active | Non-toxic |  |  |  |  |  |
| COc1nc(N)nc2c1ncn2[C@@H]1O[C@H](CO)[C@@H](O)[C@H]1O | Not Active |  | Non-toxic | 350 |  |  |  |  |
| Nc1ncnc2c1nc(N)n2[C@@H]1O[C@H](CO)[C@@H](O)[C@H]1O | Not Active | Not Active | Non-toxic |  | inactive |  |  |  |
| CSc1nc2ccccc2[nH]1 | Not Active | Not Active | Non-toxic |  |  |  |  |  |
| Sc1nc2ccccc2[nH]1 [2-MERCAPTOBENZIMIDAZOLE] | Not Active | Not Active | Non-toxic |  |  |  |  |  |
| Sc1ccccn1 [2-MERCAPTOPYRIDINE] | Not Active | Not Active | Non-toxic |  | inactive |  |  |  |
| Sc1ncccn1 [2-MERCAPTOPYRIMIDINE] | Not Active | Not Active | Non-toxic |  | inactive |  |  |  |

| SMILES | IC50 [1] | IC50 [2] | Activity [3] | IC50 [2, 7] [µM] | Activity [4] | Activity [5] | IC50 [1, 8] [µM] | Ratio IC50 [6] |
| --- | --- | --- | --- | --- | --- | --- | --- | --- |
| Sc1ccncc1 [4-MERCAPTOPYRIDINE] | Not Active | Not Active | Non-toxic |  | inactive |  |  |  |
| c1ccc(CNc2ncnc3nc[nH]c23)cc1 [6-BENZYLAMINOPURINE] | Not Active |  | Non-toxic | 1550 |  |  |  |  |
| OC[C@H]1O[C@@H](n2cnc3c(SCc4ccccc4)ncnc32)[C@H](O)[C@@H]1O [6-BENZYLTHIOINOSINE] |  |  | Non-toxic | 50 |  |  | 1040 |  |
| Nc1nc(Cl)c2nc[nH]c2n1 [6-CHLOROGUANINE] |  | Not Active | Non-toxic |  |  |  | 200 |  |
| Nc1nc2c(nc(O)n2[C@@H]2O[C@H](CO)[C@@H](O)[C@H]2O)c(=O)[nH]1 [8-HYDROXYGUANOSINE] | Not Active | Not Active | Non-toxic |  |  | Toxic |  |  |
| Nc1ncnc2c1ncn2[C@@H]1O[C@H](CO)[C@@H](O)[C@H]1O [ADENOSINE] | Not Active | Not Active | Non-toxic |  |  |  |  |  |
| O=c1ncnc2n([C@H]3O[C@@H](CO)[C@H](O)[C@@H]3O)[nH]cc1-2 [ALLOPURINOL RIBOSIDE] |  | Not Active | Non-toxic |  |  |  | 650 |  |
| Oc1ncnc2[nH]ncc12 [ALLOPURINOL] | Not Active | Not Active | Non-toxic |  |  |  |  |  |
| C[C@@H](N)C(=O)O [D-ALANINE] |  |  | Non-toxic | 20 |  |  | 20 |  |
| Nc1nc2c(ncn2COC(CO)CO)c(=O)[nH]1 [GANCICLOVIR] | Not Active | Not Active | Non-toxic |  |  |  |  |  |
| Nc1nc2c(ncn2[C@@H]2O[C@H](CO)[C@@H](O)[C@H]2O)c(=O)[nH]1 [GUANOSINE] | Not Active | Not Active | Non-toxic |  |  |  |  |  |
| OC[C@H]1O[C@@H](n2cnc3c(O)ncnc32)[C@H](O)[C@@H]1O [INOSINE] |  |  | Non-toxic |  |  |  |  |  |
| Nc1nc(=O)[nH]c2c1ncn2[C@@H]1O[C@H](CO)[C@@H](O)[C@H]1O [ISOGUANOSINE] | Not Active | Not Active | Non-toxic |  |  |  |  |  |
| Sc1ncnc2nc[nH]c12 [MERCAPTOPURINE ANHYDROUS] |  | Not Active | Non-toxic |  |  |  | 400 |  |
| OC[C@H]1O[C@@H](n2cnc3cncnc32)[C@H](O)[C@@H]1O [NEBULARINE] | Not Active | Not Active | Non-toxic |  |  |  |  |  |
| CC(C)=CCNc1ncnc2c1ncn2[C@@H]1O[C@H](CO)[C@@H](O)[C@H]1O [RIBOPRINE] | Not Active |  | Non-toxic | 360 |  |  |  |  |
| Nc1nc2nc[nH]c2c(=S)[nH]1 [THIOGUANINE] |  | Not Active | Non-toxic |  |  |  | 2 |  |
| Nc1nc2c(ncn2[C@@H]2O[C@H](CO)[C@@H](O)[C@H]2O)c(=S)[nH]1 [THIOGUANOSINE] |  |  | Non-toxic | 1000 |  |  | 4 | 300 |
| OC[C@H]1O[C@@H](n2cnc3c(S)ncnc32)[C@H](O)[C@@H]1O [THIOINOSINE] |  | Not Active | Non-toxic |  |  |  | 40 |  |
| O=c1cc[nH]c(=S)[nH]1 [THIOURACIL] | Not Active | Not Active | Non-toxic |  | inactive |  |  |  |
| Nc1ncnc2c1ccn2[C@@H]1O[C@H](CO)[C@@H](O)[C@H]1O [TUBERCIDIN] | Not Active | Not Active | Non-toxic |  |  |  |  |  |
| OC[C@H]1O[C@@H](n2cnc3c(O)nc(O)nc32)[C@H](O)[C@@H]1O [XANTHOSINE] | Not Active |  | Non-toxic | 7190 |  |  |  |  |
